Measured values from ChEMBL document CHEMBL3044661, “Antifungal clerodane diterpenes from Macaranga monandra (L) Muell. et Arg. (Euphorbiaceae)” (J Agric Food Chem, 2003).
Activity calls are given as the source filed them. The calls are words filed in the database; no cut-off is given here.

Legend:
Botrytis cinerea = test: Growth inhibition of Botryotinia fuckeliana at 30 uM after 48 hr by microtiter assay; format: functional; conditions: read-out: GI
Procedure, shortened: (§1)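 96-well broth microassay. Conidia came from 7–10-day PDA cultures, were filtered through miracloth and set photometrically (625 nm %T curve) to 1.0×10^6 conidia/mL. Final doses were 0.3, 3.0 and 30.0 µM, in duplicate. Plates ran at 24 ± 1 °C with a 12-h photoperiod. A620 was read at 48 and 72 h. Percent inhibition (n = 4) was taken relative to untreated growth controls (n = 32). Split-plot design, replicated twice in time.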

Colletotrichum fragariae [1] = test: Antifungal activity against Colletotrichum fragariae assessed as zone of inhibition at 100 ug/ml after 4 days by TLC bioautographic analysis; format: functional; conditions: 96 h, read-out: IZ
Procedure, shortened: (§2)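 TLC bioautography on silica gel GF plates with fluorescent indicator. Compounds were spotted in a dose series at final 3.12–100 µg/mL. Plates were sprayed three times with conidia at final 3.0×10^5 conidia/mL in potato-dextrose broth with 0.1% Tween-80, then held in a moisture chamber at 24 ± 1 °C with a 12-h photoperiod. Inhibition zones (mm) were read at 4 d and reported as mean ± SD.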

Colletotrichum acutatum [2] = test: Growth inhibition of Colletotrichum acutatum at < / = 30 uM after 48 to 72 hr by microtiter assay; format: functional, organism-based; procedure, shortened: as §1
Colletotrichum fragariae [3] = test: Antifungal activity against Colletotrichum fragariae assessed as zone of inhibition at 50 ug/ml after 4 days by TLC bioautographic analysis; format: functional; conditions: 96 h, read-out: IZ; procedure, shortened: as §2
Colletotrichum fragariae [4] = test: Growth inhibition of Colletotrichum fragariae at < / = 30 uM after 72 hr by microtiter assay; format: functional, organism-based; procedure, shortened: as §1
Phomopsis obscurans [5] = test: Growth stimulation of Phomopsis obscurans at low concentration by microtiter assay; format: organism-based; conditions: paraphomopsis obscurans, in vivo
Procedure, shortened: (§3)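 96-well broth microassay against Phomopsis viticola or P. obscurans. Conidial inoculum was filtered and photometrically set to 1.0×10^6 conidia/mL. Final doses were 0.3, 3.0 and 30.0 µM, in duplicate. Incubation was at 24 ± 1 °C with a 12-h photoperiod, and A620 was recorded at 120 h. Mean percent inhibition (n = 4) was taken against untreated positive controls (n = 32). Split-plot design, replicated twice in time.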

[6] = tested on: Colletotrichum gloeosporioides; test: Growth stimulation of Colletotrichum gloeosporioides at low concentration by microtiter assay; format: organism-based; conditions: in vivo; procedure, shortened: as §1
[7] = tested on: Colletotrichum gloeosporioides; test: Growth inhibition of Colletotrichum gloeosporioides at < / = 30 uM after 48 to 72 hr by microtiter assay; format: functional, organism-based; procedure, shortened: as §1
Colletotrichum fragariae [8] = test: Antifungal activity against Colletotrichum fragariae assessed as zone of inhibition at 25 ug/ml after 4 days by TLC bioautographic analysis; format: functional; conditions: 96 h, read-out: IZ; procedure, shortened: as §2
Phomopsis obscurans [9] = test: Growth inhibition of Phomopsis obscurans at 30 uM after 120 hr by microtiter assay; format: functional; conditions: Paraphomopsis obscurans, read-out: GI; procedure, shortened: as §3
Diaporthe ampelina = test: Growth inhibition of Diaporthe ampelina at 30 uM after 120 hr by microtiter assay; format: functional; conditions: read-out: GI; procedure, shortened: as §3
Fusarium oxysporum = test: Growth inhibition of Fusarium oxysporum at < / = 30 uM after 48 to 72 hr by microtiter assay; format: functional, organism-based; procedure, shortened: as §1
[10] = tested on: Colletotrichum gloeosporioides; test: Antifungal activity against Colletotrichum gloeosporioides assessed as zone of inhibition at 100 ug/ml after 4 days by TLC bioautographic analysis; format: functional; conditions: 96 h, read-out: IZ; procedure, shortened: as §2
Colletotrichum acutatum [11] = test: Growth stimulation of Colletotrichum acutatum at low concentration by microtiter assay; format: organism-based; conditions: in vivo; procedure, shortened: as §1

Row | Activity (Phomopsis obscurans [5]) | Activity [6] | Activity (Colletotrichum acutatum [11]) | SMILES | inhibition of growth at 30 µM (Botrytis cinerea) | zone of inhibition at 100 µg/mL (Colletotrichum fragariae [1]) | growth inhibition (GI) (Colletotrichum acutatum [2]) | zone of inhibition at 50 µg/mL (Colletotrichum fragariae [3]) | growth inhibition (GI) (Colletotrichum fragariae [4]) | growth inhibition (GI) [7] | zone of inhibition at 25 µg/mL (Colletotrichum fragariae [8]) | inhibition of growth at 30 µM (Phomopsis obscurans [9]) | inhibition of growth at 30 µM (Diaporthe ampelina) | growth inhibition (GI) (Fusarium oxysporum) | zone of inhibition at 100 µg/mL [10]
1 | Dose-dependent effect and tde | Dose-dependent effect and tde | Dose-dependent effect and tde | CC1=CC(=O)C[C@@H]2[C@@](C)(CC/C(C)=C/C(=O)O)[C@H](C)CC[C@@]12C [2-OXO-KOLAVENIC ACID] | 23% | 8 mm | inactive | 8 mm | inactive | inactive | 6 mm | 8% | 46% | inactive | 0 mm
2 | Dose-dependent effect and tde | Dose-dependent effect and tde | Dose-dependent effect and tde | CC1=CCC[C@@H]2[C@@](C)(CC/C(C)=C/C(=O)O)[C@H](C)CC[C@@]12C [KOLAVENIC ACID] | 23% | 9 mm | inactive | 8.5 mm | inactive | inactive | 5 mm | 26% | 50% | inactive | 9.5 mm
